# Experimental data gathered from unrelated publications.
# Compare with care: the assays were run in different laboratories.
# Target: Mitogen-activated protein kinase kinase kinase kinase 3 (MAP4K3, Homo sapiens, UniProt Q8IVH8)
# One construct used (Q8IVH8 1-894): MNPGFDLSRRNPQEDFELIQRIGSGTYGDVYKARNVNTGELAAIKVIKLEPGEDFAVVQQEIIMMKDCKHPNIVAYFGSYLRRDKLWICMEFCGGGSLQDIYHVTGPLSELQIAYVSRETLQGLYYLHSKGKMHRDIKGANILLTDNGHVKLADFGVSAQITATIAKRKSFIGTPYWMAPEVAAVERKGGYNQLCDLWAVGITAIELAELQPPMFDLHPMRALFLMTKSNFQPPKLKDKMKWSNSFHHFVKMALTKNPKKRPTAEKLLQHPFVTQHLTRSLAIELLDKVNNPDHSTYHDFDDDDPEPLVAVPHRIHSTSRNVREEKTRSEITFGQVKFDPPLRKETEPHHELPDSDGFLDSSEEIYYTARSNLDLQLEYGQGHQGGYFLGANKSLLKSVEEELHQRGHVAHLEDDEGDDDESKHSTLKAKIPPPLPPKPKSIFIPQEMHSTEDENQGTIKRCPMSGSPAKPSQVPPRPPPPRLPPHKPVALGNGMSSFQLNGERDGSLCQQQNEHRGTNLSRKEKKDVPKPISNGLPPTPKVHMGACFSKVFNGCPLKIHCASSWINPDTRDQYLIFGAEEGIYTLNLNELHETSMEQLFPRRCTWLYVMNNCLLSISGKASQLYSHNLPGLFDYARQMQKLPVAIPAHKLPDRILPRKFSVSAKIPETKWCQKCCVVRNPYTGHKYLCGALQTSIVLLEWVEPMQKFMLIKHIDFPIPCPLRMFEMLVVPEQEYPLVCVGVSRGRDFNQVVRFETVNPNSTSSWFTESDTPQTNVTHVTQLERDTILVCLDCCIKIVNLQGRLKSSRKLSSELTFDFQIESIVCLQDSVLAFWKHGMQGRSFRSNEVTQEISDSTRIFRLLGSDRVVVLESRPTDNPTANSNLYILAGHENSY
SMILES,observed,method,tested at,remaining binding [%]
CC1=C(C#N)[C@@H](c2ccc3[nH]nc(C)c3c2)C(C#N)=C(c2ccc(Cl)cc2)N1,cell-free assay,competition with immobilised ligand,1 µM,100
CN(C)c1ncc(F)c(-c2cnn3ncccc23)n1,binding,,1 µM,100
NS(=O)(=O)c1cc(NC(=O)Cc2ccccc2)ccc1Oc1cccc(Cl)c1,cell-free assay,competition with immobilised ligand,1 µM,100
FC(F)(F)Oc1cccc(-c2cnc3ccc(-c4ccncc4)nn23)c1,cell-free assay,competition with immobilised ligand,5 µM,86
CC(C)(O)c1cncc(-c2nc3ccc(F)cc3n2C2CC2)c1,cell-free assay,competition with immobilised ligand,1 µM,100
O=C(c1ccc(Nc2nccc(-c3cc4ccccc4s3)n2)cc1)N1CCC(N2CCCC2)CC1,binding,competition with immobilised ligand,1 µM,93
O=C(NCC1CCOCC1)c1n[nH]cc1NC(=O)c1c(F)cccc1F,binding,competition with immobilised ligand,1 µM,82
O=C(NCCCN1CCOCC1)c1ccc(Nc2ncc(Cl)c(-c3ccc(Cl)s3)n2)cc1,binding,competition with immobilised ligand,1 µM,38
COc1cnc(Nc2cccc(S(N)(=O)=O)c2)nc1N1CCN(c2ccccc2)C(=O)C1,binding,competition with immobilised ligand,1 µM,95
CN(CCCC(F)(F)F)c1nccc(-c2cnn3ncccc23)n1,binding,,1 µM,100
Cc1cnc(Nc2ccc(C(=O)N3CCC(N4CCCC4)CC3)cc2)nc1-c1cc2ccccc2s1,binding,competition with immobilised ligand,1 µM,50
Nc1c(C(=O)NCc2ccc(C(=O)NCCCC3CCCCC3)cc2)cnn1-c1ccccc1,cell-free assay,competition with immobilised ligand,0.1 µM,100
COc1ccnn2ncc(-c3ccnc(N(C)C)n3)c12,binding,,1 µM,100
COc1ncc2cc3ccccc3nc2c1C#N,cell-free assay,competition with immobilised ligand,5 µM,100
CN(C)c1nccc(-c2cnc3ncccn23)n1,binding,,1 µM,100
Nc1ncc2c(n1)-c1c([nH]c3ccc(C#CC4CC4)cc13)CCCC2,binding,competition with immobilised ligand,1 µM,87
O=C(O)c1cc(-c2ccc(C3CCNCC3)cc2)c2ccc(-c3ccc(C(F)(F)F)cc3)cc2c1,cell-free assay,competition with immobilised ligand,1 µM,100
N[C@H]1CCN(c2nccc(-c3cnn4ncccc34)n2)C1,binding,,1 µM,100
O=C(N1CCS(=O)(=O)CC1)N1C[C@H](c2ccc(OC(F)(F)F)cc2)C[C@H](c2nc(C3CC3)no2)C1,cell-free assay,competition with immobilised ligand,1 µM,100
c1cnn2ncc(-c3ccnc(N4CCC45COC5)n3)c2c1,binding,,1 µM,88
